Experimental data of several laboratories.
Compare with care: the assays were run in different laboratories.
Target: Histamine H1 receptor (HRH1, Homo sapiens, UniProt P35367)
Technique: radioligand

CN1CCN(C2c3ccccc3C=Cc3ccccc32)CC1
Ki (cell-free assay): 0.002 µM

CN(C)c1ccc(/C=C/C=C2\CCc3cc(OCCCN4CCCCC4)ccc3C2=O)cc1
Ki (ligand displacement; cell membranes): 0.881 µM

Clc1ccc(CCCOCCCN2CCCCC2)cc1
Ki (ligand displacement; cell membranes): > 10 µM

CN1CCC(C2c3ccccc3CCc3ccccc32)CC1
Ki (cell-free assay): 0.000631 µM

CCc1nc2cc(OCCCCN3CCC(c4cccc(Cl)c4Cl)CC3)ccc2s1
Ki (ligand displacement): 0.69 µM

CN(C)CCOC1c2ccccc2C=Cc2ccccc21
Ki (cell-free assay): 0.000316 µM

Cc1nc2cc(OCCCCN3CCN(c4cccc(Cl)c4Cl)CC3)ccc2s1
Ki (ligand displacement): 0.057 µM

O=C1CCCc2ccc(OCCCN3CCCCC3)cc21
Ki (ligand displacement; cell membranes): 3.72 µM

CCCNc1nc2ccccc2n1Cc1ccc(Cl)cc1
Ki (cell-free assay): 0.0062 µM

O=C1CCCc2cc(OCCCN3CCCCC3)ccc21
Ki (ligand displacement; cell membranes): 3.47 µM

CCCCN1CCC(COC(=O)c2ccc(N)c(OCF)c2)CC1
Ki (cell-free assay): > 10 µM

CN(C)c1ccc(/C=C2\CCc3ccc(OCc4ccc(OCCCN5CCCCC5)cc4)cc3C2=O)cc1
Ki (ligand displacement; cell membranes): 4.23 µM

O=C1NC(=O)C(c2ccccc2)(c2ccc(OCCCN3CCCCC3)cc2)N1 (centres unmarked)
Ki (ligand displacement; cell membranes): 6.15 µM

CN1CCN(C2c3ccccc3CCc3ccccc32)CC1
Ki (cell-free assay): 0.002 µM
